The values below come from ChEMBL document CHEMBL1155146, “Diphenyl furans and aza analogs: effects of structural modification on in vitro activity, DNA binding, and accumulation and distribution in trypanosomes” (Antimicrob Agents Chemother, 2007).

Data set [1] has as its system Trypanosoma brucei brucei. Description: Antitrypanosomal activity against Trypanosoma brucei brucei S427 after 72 hrs. The conditions noted are these: S427, 72 h. Format: functional, organism-based.
Data set [2] in a line: Binding affinity to poly(dA).poly(dT) assessed as increase in melting temperature. The procedure, abridged:
(§1)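 UV thermal melting in MES buffer (0.01 M MES, 0.1 M NaCl, 0.001 M EDTA, pH 6.2), heated at 0.5°C/min. Oligomer duplex at 1 x 10^-6 M duplex with 1:1 compound:duplex. Poly(dA)·poly(dT) at 5 x 10^-5 M base pairs with 0.6 compound:bp. Tm taken from the first-derivative maximum of absorbance vs temperature. ΔTm = Tm(complex) − Tm(DNA).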

For data set [3], the system named is Trypanosoma brucei rhodesiense. Description: Antitrypanosomal activity against Trypanosoma brucei rhodesiense STIB900 after 72 hrs. The data set is classed as functional, organism-based. The conditions noted are these: STIB900, 72 h.
A short description of data set [4]: Binding affinity at d(CGCGAATTCGCG) synthetic oligomer duplex assessed as increase in melting temperature. In a few lines: as §1
Data set [5] concerns Trypanosoma brucei brucei. Description: Drug level in Trypanosoma brucei brucei S427 at 7.5 uM after 24 hrs. The data set is classed as ADME, organism-based.
Data set [6] deals with Trypanosoma brucei brucei. Description: Drug level in Trypanosoma brucei brucei S427 at 7.5 uM after 8 hrs. The data set is classed as ADME, organism-based. In a few lines:
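About 10^6 trypanosomes incubated with 7.5 µM diamidine for 1 to 8 h. Intracellular concentration measured by HPLC (fluorescence detection at excitation/emission maxima, formate buffer/acetonitrile gradient, reversed-phase column) or LC/MS. Reported as mean ± standard error.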

SMILES strings stand for the structures.

Take `c1cc(-c2ccc(-c3ccc(C4=NCCCN4)cc3)o2)ccc1C1=NCCCN1`: the values for the IC50 in data set [1] and in data set [3] were 260 nM and 33 nM, respectively. Further, the shift in melting temperature (ΔTm) was 27 °C in data set [2] and 15.1 °C in data set [4].

With `N=C(N)c1ccc(-c2ccc(-c3ccc(C(=N)N)cc3)o2)cc1` [FURAMIDINE], the Drug uptake is listed as 12 mM in data set [5] and 4.5 mM in data set [6]. The same molecule came in with an IC50 in data set [1] of 7 nM. Further, the thermal shift (ΔTm) in data set [2] was determined as 26.2 °C; in data set [4], 8.9 °C.

For `N=C(NC1CCCCC1)c1ccc(-c2ccc(-c3ccc(C(=N)NC4CCCCC4)cc3)o2)cc1`, the IC50 was found to be 121 nM in data set [1] and 68 nM in data set [3]. The Drug uptake in data set [6] is listed as 30 mM. In addition, the shift in melting temperature (ΔTm) in data set [2] turned out to be 27 °C; in data set [4], 16.8 °C.

Take `N=C(N)c1ccc(Cc2ccc(-c3ccc(C(=N)N)cn3)o2)cc1`: the IC50 in data set [1] came out at 314 nM; in data set [3], 147 nM. In addition, the shift in melting temperature (ΔTm) in data set [2] turned out to be 3.1 °C; in data set [4] it was 0.4 °C.

Turning to `N=C(N)c1ccc(-c2ccc(-c3ccc(C(=N)N)cc3O)o2)nc1`, the 50% inhibitory concentration (IC50) in data set [1] and in data set [3] was 32 nM each time. For the same molecule, the ΔTm in data set [2] was 16.4 °C; in data set [4], 10.4 °C.

In the case of `N=C(N)c1ccc(-c2ccc(-c3ccc(C(=N)N)cc3F)o2)c(F)c1`, the half-maximal inhibitory concentration (IC50) in data set [1] stood at 14.8 nM; in data set [3], 8 nM. In addition, the ΔTm in data set [2] was determined as 15.2 °C; in data set [4] it was 8.2 °C.

Turning to `N=C(N)c1ccc(-c2ccc(-c3ccc(C(=N)N)cn3)o2)nc1`, the results for the IC50 in data set [1] and in data set [3] were 13 nM and 19 nM, respectively. Moreover, the ΔTm in data set [2] is 16 °C; in data set [4], 8.4 °C.

As to `N=C(N)c1ccc(-c2coc(-c3ccc(C(=N)N)cc3)c2)cc1`, the IC50 in data set [1] was 2.1 nM; in data set [3], 1.7 nM. Moreover, the Drug uptake in data set [6] was 30 mM. Further, the ΔTm in data set [2] was found to be 17.1 °C; in data set [4], 10.4 °C.

On to `N=C(N)c1ccc(-c2ccc(-c3ccc(C(=N)N)cn3)o2)cc1`, for which the Drug uptake in data set [5] is given as 3 mM; in data set [6], 1 mM. Besides, half-maximal inhibition in data set [1] (IC50) was put at 3.4 nM. The thermal shift (ΔTm) was found to be 20 °C in data set [2] and 11.2 °C in data set [4].

`N=C(N)c1ccc(-c2ccc(-c3ccc(C(=N)N)nc3)o2)cc1`: the IC50 turned out to be 3.3 nM in data set [1] and 2.1 nM in data set [3]. Also, the Drug uptake in data set [6] was 9.3 mM. Moreover, the thermal shift (ΔTm) in data set [2] worked out at 23.3 °C; in data set [4] it was 10.4 °C.

As for `Cc1cc(C(=N)N)ccc1-c1ccc(-c2ccc(C(=N)N)cn2)o1`, the half-maximal inhibitory concentration (IC50) is 10 nM in data set [1] and 9.7 nM in data set [3]. The ΔTm in data set [2] is 16.7 °C; in data set [4], 10.6 °C.

For `c1cc(-c2ccc(-c3ccc(C4=NCCN4)cc3)o2)ccc1C1=NCCN1`, the IC50 in data set [1] was determined as 251 nM; in data set [3], 245 nM. Besides, the shift in melting temperature (ΔTm) stood at 19.3 °C in data set [2] and 11 °C in data set [4].

Regarding `N=C(NC1CCCC1)c1ccc(-c2ccc(-c3ccc(C(=N)NC4CCCC4)cc3)o2)cc1`, the IC50 in data set [1] turned out to be 100 nM; in data set [3], 60 nM. This molecule also displayed a Drug uptake in data set [6] of 30 mM. In addition, the ΔTm in data set [2] turned out to be 27 °C; in data set [4], 16 °C.

Usually IC50 stands for the concentration at which inhibition is half-maximal. A low value points to inhibition by little substance. One may read the ΔTm as the shift of the melting midpoint relative to a reference.
